pKi: −log10 of the molar value.
Key:
Homo sapiens [1] = species: Homo sapiens; assay: Selectivity for human recombinant adenosine A2B receptor over human recombinant adenosine A1 receptor
Homo sapiens [2] = species: Homo sapiens; assay: Selectivity for human recombinant adenosine A2B receptor over human recombinant adenosine A3 receptor
Homo sapiens [3] = species: Homo sapiens; assay: Selectivity for human recombinant adenosine A2B receptor over human recombinant adenosine A2A receptor
Adenosine receptor A2b = target: T1, Adenosine receptor A2b (Homo sapiens, UniProt P29275); assay: Displacement of [3H]ZM-241385 from human recombinant adenosine A2B receptor expressed in HEK293 cells; assay type: cell-based
T1 sequence (P29275 whole entry): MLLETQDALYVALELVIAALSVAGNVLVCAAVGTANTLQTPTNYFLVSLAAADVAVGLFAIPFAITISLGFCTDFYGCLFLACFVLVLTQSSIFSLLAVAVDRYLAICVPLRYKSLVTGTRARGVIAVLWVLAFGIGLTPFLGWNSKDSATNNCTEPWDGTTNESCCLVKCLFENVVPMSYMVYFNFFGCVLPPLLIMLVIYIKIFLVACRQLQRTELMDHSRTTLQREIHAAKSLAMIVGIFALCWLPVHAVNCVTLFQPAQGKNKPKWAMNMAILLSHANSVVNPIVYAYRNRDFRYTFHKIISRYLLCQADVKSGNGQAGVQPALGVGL
Summary of the method: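 Membranes from HEK293 cells stably expressing human A2B receptor; competition with 10 nM radioligand, 50 µg membrane protein, in 50 mM Tris/1 mM EDTA with 1 U/mL adenosine deaminase, 25 °C for 90 min with gentle agitation; filtration, four ice-cold Tris/MgCl2 washes. Nonspecific binding defined with 10 µM unlabelled ligand; Ki calculated.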

Adenosine receptor A1 = target: T2, Adenosine receptor A1 (Homo sapiens, UniProt P30542); assay: Displacement of [3H]CPX from human recombinant adenosine A1 receptor expressed in CHO cells; assay type: cell-based
T2 sequence (P30542 whole entry): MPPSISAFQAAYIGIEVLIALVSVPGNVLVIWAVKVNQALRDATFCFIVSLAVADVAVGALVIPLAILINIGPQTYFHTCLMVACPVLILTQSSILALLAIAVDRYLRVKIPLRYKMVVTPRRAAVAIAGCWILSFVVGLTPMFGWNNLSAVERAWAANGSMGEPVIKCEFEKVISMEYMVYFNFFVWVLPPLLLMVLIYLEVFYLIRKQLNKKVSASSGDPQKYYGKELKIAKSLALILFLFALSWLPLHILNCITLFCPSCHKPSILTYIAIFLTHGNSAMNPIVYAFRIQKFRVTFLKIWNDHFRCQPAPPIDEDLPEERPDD
Summary of the method: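 CHO cell membranes stably expressing human A1 receptor; 0.5 nM [3H]CPX competed with test compound in 50 mM Tris/1 mM EDTA plus 1 U/mL adenosine deaminase, 25 °C, 90 min, gentle agitation; filtration and four ice-cold Tris/MgCl2 washes. Nonspecific binding defined with 1 µM CPX; Ki values derived.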

Adenosine receptor A3 = target: T3, Adenosine receptor A3 (Homo sapiens, UniProt P0DMS8); assay: Displacement of [125I]ABMECA from human recombinant adenosine A3 receptor expressed in CHO cells; assay type: cell-based
T3 sequence (P0DMS8 whole entry): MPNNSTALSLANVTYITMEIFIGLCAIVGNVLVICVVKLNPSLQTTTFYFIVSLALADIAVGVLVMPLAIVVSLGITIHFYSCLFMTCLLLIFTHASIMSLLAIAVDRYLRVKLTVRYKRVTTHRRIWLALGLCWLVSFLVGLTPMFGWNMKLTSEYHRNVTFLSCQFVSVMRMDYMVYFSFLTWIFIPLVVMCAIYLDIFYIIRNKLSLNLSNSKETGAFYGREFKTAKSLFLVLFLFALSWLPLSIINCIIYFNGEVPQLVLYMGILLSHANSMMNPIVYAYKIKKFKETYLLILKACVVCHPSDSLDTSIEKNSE
Summary of the method: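 Human A3 receptor stably expressed in CHO cells; membranes incubated with 0.1 nM 125I-AB-MECA and test compound in 50 mM Tris, 1 mM EDTA, 10 mM MgCl2 plus 1 U/mL adenosine deaminase, 25 °C, 90 min; filtration, four ice-cold washes. Nonspecific binding defined with 1 µM IB-MECA; Ki determined.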

Adenosine receptor A2a = Adenosine receptor A2a (Homo sapiens, UniProt P29274); assay: Displacement of [3H]ZM-241385 from human recombinant adenosine A2A receptor expressed in HEK293 cells; assay type: cell-based
Summary of the method: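 Membranes from HEK293 cells stably expressing human A2A receptor; 2 nM radioligand competed in 50 mM Tris/1 mM EDTA with 1 U/mL adenosine deaminase for 90 min at 25 °C with agitation; filtration, four ice-cold Tris/MgCl2 washes. Nonspecific binding defined with 1 µM unlabelled ligand; Ki computed.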

Adenosine receptor A2a, sequence (P29274 whole entry): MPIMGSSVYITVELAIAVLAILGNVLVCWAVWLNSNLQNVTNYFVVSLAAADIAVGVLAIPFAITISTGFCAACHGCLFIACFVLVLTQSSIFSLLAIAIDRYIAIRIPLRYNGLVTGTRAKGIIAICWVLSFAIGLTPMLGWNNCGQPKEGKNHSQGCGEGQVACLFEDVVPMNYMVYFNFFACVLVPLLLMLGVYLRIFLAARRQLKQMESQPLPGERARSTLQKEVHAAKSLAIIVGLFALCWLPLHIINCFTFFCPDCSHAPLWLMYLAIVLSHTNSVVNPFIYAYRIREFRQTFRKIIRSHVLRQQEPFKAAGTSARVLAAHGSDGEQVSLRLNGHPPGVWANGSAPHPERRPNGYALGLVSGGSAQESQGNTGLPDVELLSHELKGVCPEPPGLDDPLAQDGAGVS

Structure (SMILES)	Ratio Ki (Homo sapiens [1])	Ratio Ki (Homo sapiens [2])	Ratio Ki (Homo sapiens [3])	pKi (Adenosine receptor A2b)	pKi (Adenosine receptor A1)	pKi (Adenosine receptor A3)	pKi (Adenosine receptor A2a)
CCn1c(=O)c2nc(-c3cnn(Cc4cccc(F)c4)c3)[nH]c2n(CC)c1=O	76	91	58	–	–	–	–
CCCn1c(=O)c2[nH]c(-c3cnn(Cc4cccc(F)c4)c3)nc2n(CC)c1=O	34	27	71	7.46	5.92	6.02	5.60
CCCCn1c(=O)c2[nH]c(-c3cnn(Cc4ccccc4)c3)nc2n(C)c1=O	13	–	8	7.52	6.38	–	6.61
CCCn1c(=O)c2[nH]c(-c3cnn(Cc4ccccc4)c3)nc2n(CC)c1=O	9	–	8	7.51	6.56	–	6.58
CCn1c(=O)n(CC(C)C)c(=O)c2[nH]c(-c3cn[nH]c3)nc21	2	–	9	6.85	6.46	–	5.91
CCCn1c(=O)c2[nH]c(-c3cn[nH]c3)nc2n(CC)c1=O	4	–	10	7.31	6.75	–	6.30
CCCn1c(=O)c2[nH]c(-c3cnn(Cc4cccc(F)c4)c3)nc2n(CCC)c1=O	13	4	17	–	–	–	–
Cn1c(=O)c2[nH]c(-c3cnn(Cc4cccc(F)c4)c3)nc2n(C)c1=O	17	–	7	–	–	–	–
CCn1c(=O)c2[nH]c(-c3cnn(Cc4cccc(F)c4)c3)nc2n(C)c1=O	58	47	38	8.22	6.46	6.55	6.64
CCn1c(=O)n(CC2CC2)c(=O)c2[nH]c(-c3cnn(Cc4ccccc4)c3)nc21	11	–	6	7.57	6.50	–	6.74
CCn1c(=O)n(CC2CC2)c(=O)c2[nH]c(-c3cnn(Cc4cccc(C(F)(F)F)c4)c3)nc21	10	15	12	7.66	6.66	6.49	6.57
CCCn1c(=O)c2[nH]c(-c3cnn(Cc4cc(-c5ccc(C(F)(F)F)cc5)on4)c3)nc2n(CC)c1=O	87	152	94	7.60	5.66	5.42	5.63
CC(C)Cn1c(=O)c2[nH]c(-c3cnn(Cc4ccccc4)c3)nc2n(C)c1=O	16	9	19	7.68	6.46	6.69	6.39
CCn1c(=O)c2[nH]c(-c3cn[nH]c3)nc2n(C)c1=O	–	–	–	6.92	–	–	–
CCn1c(=O)n(CC2CC2)c(=O)c2[nH]c(-c3cnn(Cc4ccc(C(F)(F)F)nc4)c3)nc21	80	25	142	7.80	5.89	6.40	5.64
CCCCn1c(=O)c2[nH]c(-c3cnn(Cc4cccc(C(F)(F)F)c4)c3)nc2n(C)c1=O	38	41	43	7.96	6.37	6.34	6.32
CCCn1c(=O)c2[nH]c(-c3cnn(Cc4ccccn4)c3)nc2n(CC)c1=O	9	–	9	7.34	6.39	–	6.39

Source: ChEMBL document CHEMBL1145545, “Discovery of a novel A2B adenosine receptor antagonist as a clinical candidate for chronic inflammatory airway diseases” (J Med Chem, 2008)
